The test system of experiment [1] is C2C12. Briefly: Cardiomyogenic activity in mouse C2C12 cells assessed as upregulation of Nkx2.5 gene expression at 1 uM after 7 days by luciferase reporter assay relative to control. It is filed as functional. In outline: (§1)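 Nkx2.5 promoter firefly luciferase plasmid (pGL3b backbone) co-transfected with Renilla control one day before treatment. P19 cells treated in MEM-alpha/5% FBS induction medium; C2C12 cells treated in 2% horse serum differentiation medium. Compound 1 μM or 0.005% DMSO for 7 days, media refreshed twice. Dual-luciferase activity expressed as fold over DMSO control; paired two-tailed t-test on raw data.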
A general note: In a reporter assay the amount or activity of a reporter protein is the signal.

Experiment [2] has as its system P19. Briefly: Cardiomyogenic activity in mouse P19 cells assessed as upregulation of ANF gene expression at 1 uM after 7 days by luciferase reporter assay relative to control. It is filed as functional, cell-based. In outline: (§2)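 P19 and C2C12 cells transiently transfected with rat ANF promoter firefly luciferase plasmid plus pRL-SV40 Renilla control one day before treatment. P19: 7 days in induction medium (MEM-alpha, 5% FBS). C2C12: 7 days in differentiation medium (2% horse serum), compound added at the switch. Compound 1 μM, DMSO 0.005% in all wells, media refreshed twice. Dual-luciferase read-out, Renilla-normalised, expressed relative to DMSO control; n=3–10 independent preparations; 10 nM retinoic acid in P19 as positive control.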

The subject of experiment [3] is P19. Briefly: Cardiomyogenic activity in mouse P19 cells assessed as upregulation of Nkx2.5 gene expression at 1 uM after 7 days by luciferase reporter assay relative to control. It counts as functional. An outline of the steps: as §1
For experiment [4], the system named is C2C12. Briefly: Cardiomyogenic activity in mouse C2C12 cells assessed as upregulation of ANF gene expression at 1 uM after 7 days by luciferase reporter assay relative to control. It is filed as functional, cell-based. An outline of the steps:
as §2

Experiment [5] is filed under the species Mus musculus. Briefly: Cardiomyogenesis in mouse cardiovascular progenitor cells assessed as formation of cardiac bodies at 1 uM compound treated on day 0 to day 5 of myocardial differentiation commitment by phase contrast microscopy relative to control. It is filed as functional. The following applies: Heart. In outline: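 A5 CVPCs from newborn mouse hearts, grown in M15 on inactivated SNL76/7 feeders, aggregated into cardiac bodies in hanging drops (900 ± 50 cells per drop, 4.5 days), then plated on gelatine. Compound 1 μM or 0.005% DMSO present days 0–5. Beating CBs scored by microscopy for at least 20 days, 80 CBs per experiment, normalised daily to DMSO control.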

The species named for experiment [6] is Mus musculus. Put plainly: Cardiomyogenesis in mouse cardiovascular progenitor cells assessed as formation of cardiac bodies at 1 uM compound by phase contrast microscopy relative to control. The following applies: Heart.
Experiment [7] in a line: Cardiomyogenesis in mouse cardiovascular progenitor cells assessed as upregulation of tropomyosin gene expression at 1 uM by RT-PCR analysis. It is filed as functional.
Experiment [8] can be described thus: Cardiomyogenesis in mouse cardiovascular progenitor cells assessed as upregulation of Gata4 gene expression at 1 uM by RT-PCR analysis. It is filed as functional.
The nature of experiment [9]: Cardiomyogenesis in mouse cardiovascular progenitor cells assessed as upregulation of Mef2C gene expression at 1 uM by RT-PCR analysis. It is filed as functional.
A short description of experiment [10]: Cardiomyogenesis in mouse cardiovascular progenitor cells assessed as upregulation of Eomes gene expression at 1 uM by RT-PCR analysis. It counts as functional.
Experiment [11] is described as follows: Cardiomyogenesis in mouse cardiovascular progenitor cells assessed as upregulation of brachyury gene expression at 1 uM by RT-PCR analysis. It is filed as functional.
The species named for experiment [12] is Mus musculus. Put plainly: Cardiomyogenesis in mouse cardiovascular progenitor cells assessed as formation of cardiac bodies with beating at 1 uM compound treated on day 5 to day 13 of myocardial differentiation commitment measured on day 11 to 13 by phase contrast microscopy relative to control. The following applies: Heart. It is filed as functional.
A short description of experiment [13]: Cardiomyogenesis in mouse cardiovascular progenitor cells assessed as upregulation of Nkx2.5 gene expression at 1 uM by RT-PCR analysis. It counts as functional.
Experiment [14] is described as follows: Cardiomyogenesis in mouse cardiovascular progenitor cells assessed as upregulation of Mesp1 gene expression at 1 uM by RT-PCR analysis. It is filed as functional.

Active and inactive are the calls of the source. The rule behind the calls is not given here.

This is an account of results in ChEMBL document CHEMBL3132837, “VUT-MK142 : a new cardiomyogenic small molecule promoting the differentiation of pre-cardiac mesoderm into cardiomyocytes” (2013).

For the compound `COc1ccc(Nc2nccc(NCCO)n2)cc1` [CARDIOGENOL C], the “fold change (FC)” value in experiment [1] came to 1.4; in experiment [3], 1.6. Further, the result in [2] and in experiment [4] was Active.

With `CNc1cc(Nc2ccc(OC)cc2)ncn1`, the outcome in experiment [5], in experiment [2], in [4] and in experiment [6] was inactive.

For `COc1ccc(Nc2cc(NCCO)ncn2)cc1`, the result in [2] and in experiment [4] was Active.

For `COc1ccc(Nc2cccc(NCCO)n2)cc1`, the result in experiment [2] and in experiment [4] was Active.

As for `COc1ccc(Nc2cc(NC3CCCCC3)ncn2)cc1`, the “fold change (FC)” value is 2.2 in experiment [1] and 3.1 in [3]. The result in experiment [5], in experiment [7], in experiment [8], in experiment [10] and in experiment [14] was inactive. Also, the outcome in experiment [2], in experiment [9], in experiment [11], in [4], in [12] and in experiment [13] was Active. For the same compound, in experiment [6], the result was Active.

For `CCNc1cc(Nc2ccc(OC)cc2)ncn1`, in [4], the outcome was Active.

With `OCCNc1cccc(Nc2ccc(Oc3ccccc3)cc2)n1`, the outcome in experiment [2] and in experiment [4] was inactive.
